Only some compounds are listed: those with a hit (about 1.4% of all), similar ones and a draw of the others.
T cell HTS – modulators of CD8 T cell-vesicle binding, primary screen, mouse 2C CD8+ T cells, flow cytometry | 2C CD8+ T cell-vesicle binding; hits give low values | response (vesicle binding), % at 7 µM | 330,000 compounds, 0.068% hits | AID 2052, 2009;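 active = response, share of CD8 T cells binding vesicles, and their 90th percentile fluorescence all below set limits, cut at about 80% in these data, passing the limit was not always enough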;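 note: values below 100% mean blocked vesicle binding to the CD8+ T cells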
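Assay system – 2C mouse CD8+ T cells · Also added – QL9-loaded Drosophila micro-vesicles · Timing – Cell–vesicle co-incubation 1.5 h at 37 °C, staining 20 min on ice · Signal – flow cytometry of vesicle-bound cells · Measure – percent CD8+ FL2 mean versus row control · Controls – Peptide-free naked vesicles (low) and QL9 vesicles with 0.7% DMSO vehicle (high)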
Myeloid diff 2 – induction of myeloid progenitor differentiation, primary screen, cell-based, flow cytometry, MLPCN library; ER-HoxA9 myeloid progenitors, lysozyme-GFP differentiation; calls only at 10 µM; 360,000 compounds, 1% hits; AID 624256, 2012;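 active = normalized GFP-positive differentiation at or above the plate's own cutoff, the solvent-only control mean plus 3 SD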;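 note: cells exposed to compound for four days before flow analysis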
Casp6 inh – human caspase-6 inhibitors, primary screen, biochemical, VEID-R110 fluorescence, single point, set 2. P55212. purified caspase-6, Z-VEID-R110 cleavage fluorescence. inhibition, % at 12.5 µM. 350,000 compounds, 0.53% hits;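 active = mean inhibition across replicates at least about 35%, with every replicate also reaching that limit, limit read from the data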;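 note: 0% = median of neutral control wells and 100% = no fluorescence left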
Target sequence (P55212 24-179 limits assumed): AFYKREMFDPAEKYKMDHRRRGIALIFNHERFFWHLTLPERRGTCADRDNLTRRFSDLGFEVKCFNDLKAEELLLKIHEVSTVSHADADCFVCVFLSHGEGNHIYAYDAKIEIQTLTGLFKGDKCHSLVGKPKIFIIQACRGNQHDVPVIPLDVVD
Target sequence (P55212 194-293 limits assumed): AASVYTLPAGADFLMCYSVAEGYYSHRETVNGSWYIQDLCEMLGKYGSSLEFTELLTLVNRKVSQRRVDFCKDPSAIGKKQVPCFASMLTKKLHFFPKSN
Vif inh – HIV Vif self-association inhibitors, primary screen, imaging, HEK293T, single point. HEK293T cells, Vif self-association by quenched fluorescence, 24 h. inhibition, % at 7.49 µM. 340,000 compounds, 0.35% hits. AID 602346, 2012; in the data active = inhibition above about 50%, passing the limit was not always enough
Active calls of the source: *; i = inactive; ? = inconclusive; . = no result given; + = active, no number.

SMILES	T cell HTS	Myeloid diff 2	Casp6 inh	Vif inh
O=C(COC(=O)Cc1ccc(S(=O)(=O)N2CCOCC2)s1)Nc1ccc(F)cc1F	162	i	43*	-4
CC(C(=O)Nc1ccc(O)cc1C(=O)O)N1C(=O)/C(=C\c2cccs2)SC1=S (configuration not stated)	767	i	46*	9
COc1ccc(CN2C[C@H](O)COC[C@@H]3O[C@H](CC(=O)N4CCc5ccccc5C4)CC[C@H]32)cc1	.	.	-3	.
Cc1ccc(S(=O)(=O)Nc2ccc3c(c2)C(=O)N([C@@H](C)CO)C[C@@H](C)[C@@H](CN(C)Cc2ccc(C(=O)O)cc2)O3)cc1	.	.	-4	.
CN(C)C(=O)C[C@H]1CC[C@@H]2[C@H](COC[C@H](O)CN2C(=O)C2CC2)O1	.	.	2	.
CO[C@H]1CN(C)C(=O)c2ccc(NC(C)=O)cc2OC[C@H](C)N(C(=O)CC2CC2)C[C@@H]1C	.	.	1	.
O=C(O)COCC(=O)N1CCCN(c2ccc(C(F)(F)F)cn2)CC1	217	+	-6	-2
CO[C@H]1CN(C)C(=O)c2ccc(NC(=O)c3ccccc3)cc2OC[C@H](C)NC[C@@H]1C	.	.	-3	.
C[C@@H]1CN([C@H](C)CO)C(=O)c2cc(C#CC3CC3)cnc2O[C@@H]1CN(C)S(C)(=O)=O	.	.	0	.
Cc1ccc2nc(SCC(=O)c3c[nH]c4ccccc34)[nH]c2c1	269	+	1	-5
CS(=O)(=O)N1CCc2cc(C(=O)N3CCN(c4ccccc4F)CC3)ccc21	591	+	2	-4
O=C(NCC[C@@H]1CC[C@H](NS(=O)(=O)c2cccc(F)c2)[C@@H](CO)O1)C1CCCC1	.	.	-2	.
CCOC(=O)N(C)C[C@H]1OCc2ccccc2-c2ccccc2C(=O)N([C@@H](C)CO)C[C@H]1C	.	.	0	.
COc1cc2[nH]c(=S)nc(NCc3ccccn3)c2cc1OC	.	+	0	4
CC=Cc1ccc2n(c1=O)C[C@H]1[C@H](CO)[C@@H](C(=O)NCCc3ccccc3)N(CCC)[C@@H]21 (mixture of isomers)	.	.	2	.
COc1ccc(-c2sc3cc4c(cc3c2-c2ccc(OCCN3CCCCC3)cc2)OCO4)cc1	.	+	.	-6
COc1ccc(C(=O)NCCNc2nc3ccc(C)cc3cc2C#N)cc1	246	i	1	-2
O=C(CCCN1C(=O)c2ccccc2C1=O)Nc1nncs1	254	i	.	60*
CNc1nc2cc([N+](=O)[O-])c([N+](=O)[O-])cc2nc1NC	772	?	2	-29
CC1CCC2(CC1)NC(=O)N(CC(=O)Nc1sc3c(c1C(N)=O)CCC3)C2=O (configuration not stated)	297	i	42*	-4
N#Cc1sc2nc(-c3cccs3)cc(-c3ccc(F)cc3)c2c1N	468	+	.	-13
O=C(C[C@H]1C=C[C@@H](NC(=O)NC2CCCCC2)[C@@H](CO)O1)NCc1ccc(F)cc1	.	.	1	.
COc1ccc(-c2nn(-c3ccccc3)cc2N)cc1	317	+	-4	2
C[C@@H]1CN([C@H](C)CO)C(=O)c2cccc(NC(=O)C3CC3)c2O[C@@H]1CN(C)CC1CCCCC1	.	.	0	.
CN(C)C(=O)C[C@@H]1CC[C@@H]2[C@H](COC[C@H](O)CN2S(=O)(=O)c2ccccc2)O1	.	.	-2	.
SMILES	T cell HTS	Myeloid diff 2	Casp6 inh	Vif inh
CCOC(=O)CNC(=O)Cn1cnc2sc(C)c(S(=O)(=O)N3CCOCC3)c2c1=O	276	i	-1	24
O=c1c2ccccc2[nH]c2ccc(O)cc12	548	i	38*	5
Cc1ccc(NC(=O)c2ocnc2C)cc1Cl	89	i	59*	-9
N=C1C(c2ccccc2)=C(O)CN1NC(=O)c1ccccc1	182	+	-1	9
O=C(Nc1nc(-c2ccco2)c(-c2ccco2)s1)c1ccc(F)cc1F	.	i	4	-3
CCN(CC)C(=O)CSc1nnc2nnc3cc(OC)ccc3n12	165	+	-9	-5
COc1ccc2c3c([nH]c2c1)[C@H](CO)N(C(=O)c1ccccc1)CC31CCN(C(=O)c2cccc(F)c2)CC1	.	.	1	.
C[C@H](CO)N1C[C@H](C)[C@H](CN(C)S(=O)(=O)c2ccccc2)OCCCC[C@H](C)Oc2ccc(NC(=O)Nc3ccc(F)cc3)cc2C1=O	.	.	4	.
O=C(NCCc1ccccc1)C1CCCN1C(=O)Nc1ccccc1 (configuration not stated)	168	i	-1	-7
Cc1sc(NC(=O)c2sc3nc4c(C)cccc4cc3c2N)c(C#N)c1C	470	+	.	53*
O=C(c1cc(-c2ccncc2)nc2ccccc12)N1CCN(Cc2ccccc2)CC1	424	i	19	51*
Cc1ccccc1C(=O)Nc1ccc(N2CCOCC2)nc1	472	i	.	53*
Cc1ccccc1S(=O)(=O)N[C@H]1CC[C@H](CCn2cc(Cc3ccccc3)nn2)O[C@H]1CO	.	.	1	.
Cc1cccc(C)c1NC(=O)CN1C(=O)C2CC=CCC2C1=O (configuration not stated)	247	i	2	-2
C[C@H]1CN([C@@H](C)CO)C(=O)Cc2cc(NS(=O)(=O)c3ccc(F)cc3)ccc2O[C@@H]1CN(C)Cc1ccc(C(=O)O)cc1	.	.	-3	.
COc1ccc(C(=O)CCC(C)(C)[N+](=O)[O-])cc1OC	60*	i	2	3
COc1ccc2nc(N3C(=O)C(O)=C(C(=O)c4ccco4)C3c3ccccc3OC)sc2c1 (configuration not stated)	390	i	8	82*
C[C@@H]1CN([C@@H](C)CO)C(=O)c2cc(-c3ccc(F)cc3)cnc2O[C@@H]1CN(C)C(=O)C1CCC1	.	.	-1	.
O=[N+]([O-])c1ccc(Cl)c(/C=N/n2c(-c3ccncc3)n[nH]c2=S)c1	500	+	0	-1
CCOC(=O)c1sc(NC(=O)C2C3C=CC(C3)C2C(=O)O)nc1C (configuration not stated)	370	i	55*	13
CCCCn1nc2cc(C(=O)NCCc3cccs3)ccc2c1OCC	309	i	9	5
COc1cccc(OCCNC(=O)c2cccc(OC)c2)c1	122	i	.	-2
O=C(O)c1cccc(-n2cccc2/C=N/O)c1	300	i	.	-4
Cc1ccc(S(=O)(=O)CCC(=O)NC2CCCCC2)cc1	318	i	9	-5
COc1cc2c(C#N)c(N3CCc4ccccc4C3)nc(N)c2c(N)n1	267	+	.	12
COC(=O)C1=CNC=C(C(=O)OC)C1c1ccc(Cl)cc1	426	+	.	-6
Cc1ccc(-c2cc(-c3ccc(C)o3)nc(N)c2C#N)cc1	296	+	.	-10
